According to ChEMBL document CHEMBL1128472, “Reversible inhibitors of the gastric (H+/K+)-ATPase. 5. Substituted 2,4-diaminoquinazolines and thienopyrimidines” (J Med Chem, 1995):
One block for each molecule: values may come before it.

How the values were obtained:
[1] = target: Potassium-transporting ATPase (Sus scrofa, UniProt P19156); experiment: Inhibition of K+ stimulated gastric ATPase activity; assay type: tissue-based, Stomach
Outline: (§1)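 K+-stimulated ATPase activity measured in a lyophilized gastric vesicle preparation at pH 7; enzyme concentration estimated at around 2 nM from 32P-ATP binding.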

[2] = target: T1, Potassium-transporting ATPase (Rattus norvegicus) (UniProt P09626+P18598); experiment: Inhibition of pentagastrin stimulated gastric acid secretion in anesthetized rat 10 uM/kg, on iv administration of the compound.; assay type: functional, organism-based; conditions: Stomach
Outline: (§2)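 Anaesthetized rat with lumen-perfused stomach; acid secretion induced by pentagastrin; compound given intravenously; inhibition of acid output recorded.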

[3] = test system: Rattus norvegicus; experiment: Inhibition of pentagastrin stimulated gastric acid secretion in anesthetized rat at 10 uM/kg, on iv administration of the compound.; assay type: functional, Stomach; outline: as §2
[4] = target: T2, Potassium-transporting ATPase (Sus scrofa) (UniProt P18434+P19156); experiment: Inhibition of K+ stimulated gastric ATPase activity at 100 uM[…]; assay type: tissue-based; conditions: Stomach
[5] = test system: Canis familiaris; experiment: % inhibition of Histamine-stimulated gastric acid secretion in Heidenhain pouch dog at 4 uM/kg, on peroral administration of the compound.; assay type: functional, Canis lupus familiaris, Stomach
Outline: (§3)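 Heidenhain pouch dogs with histamine-stimulated acid secretion; compound given orally as a dry powder in a hard gelatin capsule; inhibition of acid secretion measured.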

[6] = test system: Canis familiaris; experiment: % inhibition of Histamine-stimulated gastric acid secretion in Heidenhain pouch dog at1uM/kg, on iv administration of the compound.; assay type: functional, Canis lupus familiaris, Stomach
[7] = test system: Rattus norvegicus; experiment: Inhibition of pentagastrin stimulated gastric acid secretion in anesthetized rat on iv administration of the compound.; assay type: functional; conditions: Stomach; outline: as §2
[8] = target: T1, Potassium-transporting ATPase (Rattus norvegicus); experiment: Inhibition of pentagastrin stimulated gastric acid secretion in anesthetized rat at 10 uM/kg; assay type: functional; conditions: Stomach; 10 umol/kg; outline: as §2
[9] = test system: Canis familiaris; experiment: % inhibition of Histamine-stimulated gastric acid secretion in Heidenhain pouch dog 1 uM/kg, on iv administration of the compound.; assay type: functional, Canis lupus familiaris, Stomach
[10] = test system: Canis familiaris; experiment: % inhibition of Histamine-stimulated gastric acid secretion in Heidenhain pouch dog 4 uM/kg, on peroral administration of the compound.; assay type: functional, Canis lupus familiaris, Stomach; outline: as §3
[11] = test system: Rattus norvegicus; experiment: Inhibition of pentagastrin stimulated gastric acid secretion in anesthetized rat on 10 uM/kg, iv administration of the compound.; assay type: functional, Stomach; outline: as §2
[12] = test system: Canis familiaris; experiment: Histamine-stimulated gastric acid secretion in Heidenhain pouch dog at 1uM/Kg, on iv administration of the compound; assay type: functional, Canis lupus familiaris, Stomach
[13] = test system: Canis familiaris; experiment: Histamine-stimulated gastric acid secretion in Heidenhain pouch dog at 4uM/Kg, on oral administration of the compound
[14] = test system: Canis familiaris; experiment: % inhibition of Histamine-stimulated gastric acid secretion in Heidenhain pouch dog at 1 uM/kg; assay type: functional, Canis lupus familiaris, Stomach
[15] = test system: Canis familiaris; experiment: % inhibition of Histamine-stimulated gastric acid secretion in Heidenhain pouch dog at 4 uM/kg; assay type: functional, Canis lupus familiaris, Stomach
[16] = target: T2, Potassium-transporting ATPase (Sus scrofa); experiment: Inhibition of K+ stimulated gastric ATPase activity at 100 uM; assay type: tissue-based; conditions: Stomach; outline: as §1
[17] = test system: Rattus norvegicus; experiment: Inhibition of pentagastrin stimulated gastric acid secretion in anesthetized rat at 10 uM, on iv administration of the compound.; assay type: functional, Stomach; outline: as §2
[18] = test system: Canis familiaris; experiment: % inhibition of Histamine-stimulated gastric acid secretion in Heidenhain pouch dog at 1 uM/kg, on peroral administration of the compound.; assay type: functional, Canis lupus familiaris, Stomach; conditions: in the assay text read “on iv administration” for “on peroral administration”
[19] = test system: Canis familiaris; experiment: % inhibition of Histamine-stimulated gastric acid secretion in Heidenhain pouch dog at 1 umol/kg on iv administration of the compound.; assay type: functional; conditions: Canis lupus familiaris, Stomach

Chain of Potassium-transporting ATPase (P18434 whole entry): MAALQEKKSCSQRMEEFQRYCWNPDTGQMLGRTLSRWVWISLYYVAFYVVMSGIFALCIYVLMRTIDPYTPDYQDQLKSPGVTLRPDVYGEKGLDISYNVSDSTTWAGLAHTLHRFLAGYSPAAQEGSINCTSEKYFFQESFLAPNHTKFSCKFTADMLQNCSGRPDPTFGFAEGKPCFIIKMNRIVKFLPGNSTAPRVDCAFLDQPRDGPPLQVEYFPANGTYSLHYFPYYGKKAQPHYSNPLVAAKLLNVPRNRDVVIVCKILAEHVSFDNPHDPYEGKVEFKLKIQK
Chain of Potassium-transporting ATPase (P19156 whole entry): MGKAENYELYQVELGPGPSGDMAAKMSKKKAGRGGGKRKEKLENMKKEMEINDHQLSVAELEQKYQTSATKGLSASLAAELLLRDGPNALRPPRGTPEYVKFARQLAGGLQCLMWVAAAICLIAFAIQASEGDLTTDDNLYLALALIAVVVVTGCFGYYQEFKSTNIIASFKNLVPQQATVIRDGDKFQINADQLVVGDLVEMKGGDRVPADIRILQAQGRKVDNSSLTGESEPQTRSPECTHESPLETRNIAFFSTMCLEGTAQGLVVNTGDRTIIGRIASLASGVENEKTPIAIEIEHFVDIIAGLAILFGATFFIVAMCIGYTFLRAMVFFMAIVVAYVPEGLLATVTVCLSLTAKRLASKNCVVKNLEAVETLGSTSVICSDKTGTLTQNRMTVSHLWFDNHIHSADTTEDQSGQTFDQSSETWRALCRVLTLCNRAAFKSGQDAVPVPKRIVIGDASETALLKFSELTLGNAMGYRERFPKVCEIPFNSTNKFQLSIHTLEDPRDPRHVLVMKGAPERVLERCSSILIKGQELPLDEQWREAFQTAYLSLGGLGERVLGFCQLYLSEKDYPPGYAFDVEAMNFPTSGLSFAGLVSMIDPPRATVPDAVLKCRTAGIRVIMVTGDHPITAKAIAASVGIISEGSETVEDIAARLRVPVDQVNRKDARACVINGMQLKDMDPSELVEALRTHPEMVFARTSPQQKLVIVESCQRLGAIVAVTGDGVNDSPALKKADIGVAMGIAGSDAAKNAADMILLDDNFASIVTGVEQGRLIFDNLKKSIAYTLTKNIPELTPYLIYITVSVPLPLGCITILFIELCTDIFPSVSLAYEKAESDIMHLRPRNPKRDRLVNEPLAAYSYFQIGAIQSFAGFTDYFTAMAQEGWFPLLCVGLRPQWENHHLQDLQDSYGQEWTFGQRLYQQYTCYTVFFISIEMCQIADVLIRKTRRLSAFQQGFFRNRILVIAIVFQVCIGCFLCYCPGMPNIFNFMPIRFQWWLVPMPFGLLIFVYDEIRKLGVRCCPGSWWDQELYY

- IC50 [1]: 1070 nM
- inhibition [2]: 23%
Compound: Cc1cc(O)ccc1Nc1nc(N(C)c2ccccc2)c2ccccc2n1

- IC50 [1]: 41 nM
- inhibition [2]: 31%
Compound: Cc1cc(Cl)ccc1Nc1nc(N(C)c2ccccc2)c2ccccc2n1

- IC50 [1]: 2500 nM
Compound: COc1cccc2c(Nc3ccccc3C)nc(Nc3ccccc3C)nc12

- IC50 [1]: 74 nM
Compound: COc1cccc2c(N(C)c3ccccc3)nc(N(C)c3ccccc3)nc12

- IC50 [1]: 21 nM
- inhibition [2]: 49%
Compound: Cc1ccccc1Nc1nc(N(C)c2ccccc2)c2cccc(OCCCN(C)C)c2n1
- Inhibition [9]: 18%
- Inhibition [10]: 25%

- IC50 [1]: 18 nM
Compound: Cc1cc(F)ccc1Nc1nc(N(C)c2ccccc2)c2cc(O)ccc2n1
- Inhibition [9]: 97%
- Inhibition [10]: 0%
- ED50 [7]: 1.5 µmol/kg

- IC50 [1]: 250 nM
Compound: COc1ccc2nc(Nc3ccc(F)cc3C)nc(N(C)c3ccccc3)c2c1
- Inhibition [11]: 27%

- IC50 [1]: 34 nM
- inhibition [8]: 60%
Compound: COc1ccc(N(C)c2nc(Nc3ccccc3C)nc3ccccc23)cc1
- Inhibition [5]: 12%

- IC50 [1]: 510 nM
Compound: Cc1ccccc1Nc1nc(N(C)c2ccccc2)c2ccsc2n1

- IC50 [1]: 590 nM
- inhibition [8]: 37%
Compound: COc1cccc2c(Nc3ccccc3C)nc(N(C)c3ccccc3)nc12

- IC50 [1]: 24 nM
Compound: Cc1ccccc1Nc1nc(N(C)c2ccccc2)c2cc(O)ccc2n1

- IC50 [1]: 1100 nM
Compound: Cc1cc(F)ccc1Nc1nc(N(C)c2ccccc2)c2cc(OCCCN(C)C)ccc2n1

- IC50 [1]: 2000 nM
Compound: COc1cccc2c(Nc3ccccc3C)nc(NCc3ccccc3)nc12

- IC50 [1]: 120 nM
Compound: Cc1ccccc1Nc1nc(N(C)c2ccc(F)cc2)c2ccccc2n1
- Inhibition [3]: 62%

- IC50 [1]: 35 nM
- inhibition [2]: 93%
Compound: Cc1ccccc1Nc1nc(N(C)c2ccccc2)c2cccc(OCCO)c2n1
- Inhibition [9]: 73%
- Inhibition [10]: 8%

- IC50 [1]: 340 nM
Compound: COc1ccc(Nc2nc(N(C)c3ccccc3)c3sccc3n2)c(C)c1

- IC50 [1]: 260 nM
Compound: Cc1ccccc1Nc1nc(N(C)c2ccccc2)c2cccc(O)c2n1

- IC50 [1]: 42 nM
Compound: COc1cccc2c(N(C)c3ccccc3)nc(Nc3ccccc3C)nc12
- Inhibition [14]: 79%
- Inhibition [15]: 44%
- ED50 [7]: 1.39 µmol/kg

- IC50 [1]: 140 nM
Compound: Cc1cc(F)ccc1Nc1nc(N(C)c2ccccc2)c2cccc(F)c2n1

- IC50 [1]: 100 nM
- inhibition [2]: 93%
Compound: COc1cccc2c(N(C)c3ccccc3C)nc(Nc3ccccc3C)nc12

- IC50 [1]: 100 nM
Compound: Cc1cc(F)ccc1Nc1nc(N(C)c2ccccc2)c2cccc(OCCO)c2n1

- IC50 [1]: 34 nM
Compound: Cc1cc(F)ccc1Nc1nc(N(C)c2ccccc2)c2sccc2n1
- Inhibition [3]: 49%

- IC50 [1]: 32 nM
- inhibition [2]: 94%
Compound: COc1cccc2c(N(C)c3ccccc3)nc(Nc3ccc(F)cc3C)nc12
- Inhibition [9]: 96%
- Inhibition [10]: 32%

- IC50 [1]: 360 nM
Compound: COc1ccc(Nc2nc(N(C)c3ccccc3)c3ccccc3n2)c(C)c1

- IC50 [1]: 1300 nM
Compound: Cc1cc(F)ccc1Nc1nc(N(C)c2ccccc2)c2cc(OCCN(C)C)ccc2n1

- IC50 [1]: 3200 nM
Compound: COc1cccc2c(Nc3ccccc3C)nc(NCCc3ccccc3)nc12

- IC50 [1]: 19 nM
Compound: Cc1ccccc1Nc1nc(N(C)c2ccccc2)c2sccc2n1
- Inhibition [18]: 84%
- Inhibition [5]: 12%
- Inhibition [3]: 50%

- IC50 [1]: 1900 nM
Compound: COc1cccc2c(Nc3ccccc3C)nc(NCc3ccco3)nc12

- IC50 [1]: 130 nM
Compound: Cc1cc(F)ccc1Nc1nc(N(C)c2ccccc2)c2ccsc2n1

- IC50 [1]: 95 nM
Compound: COc1cccc2c(N(C)c3ccccc3C)nc(Nc3ccc(F)cc3C)nc12

- IC50 [1]: 19 nM
Compound: Cc1ccccc1Nc1nc(N(C)c2ccc(O)cc2)c2ccccc2n1

- IC50 [1]: 22 nM
- inhibition [8]: 79%
Compound: Cc1ccccc1Nc1nc(N(C)c2ccccc2)c2ccccc2n1
- Inhibition [5]: 0%
- Inhibition [6]: 74%

- IC50 [1]: 1200 nM
- inhibition [8]: 13%
Compound: COc1cccc2c(N(C)c3ccccc3)nc(N)nc12

- IC50 [1]: 510 nM
- inhibition [2]: 46%
Compound: COc1ccc2nc(Nc3ccccc3C)nc(N(C)c3ccccc3)c2c1

- IC50 [1]: 170 nM
Compound: Cc1cc(F)ccc1Nc1nc(N(C)c2ccccc2)c2cccc(O)c2n1

- IC50 [1]: 130 nM
Compound: CCOC(=O)COc1cccc2c(N(C)c3ccccc3)nc(Nc3ccc(F)cc3C)nc12
- Inhibition [11]: 39%

- IC50 [1]: 46 nM
- inhibition [8]: 90%
Compound: Cc1ccccc1Nc1nc(N(C)c2ccccc2C)c2ccccc2n1

- IC50 [1]: 370 nM
- inhibition [2]: 5%
Compound: Cc1cc(F)ccc1Nc1nc(N(C)c2ccccc2)c2cc(OCCCN3CCOCC3)ccc2n1

- IC50 [1]: 36 nM
- inhibition [2]: 68%
Compound: Cc1cc(F)ccc1Nc1nc(N(C)c2ccccc2)c2cccc(OCCCN(C)C)c2n1
- Inhibition [10]: 0%

- IC50 [1]: 21 nM
Compound: Cc1cc(F)ccc1Nc1nc(N(C)c2ccccc2)c2ccccc2n1
- Inhibition [9]: 79%
- Inhibition [10]: 0%
- ED50 [7]: 1.94 µmol/kg

- IC50 [1]: 640 nM
- inhibition [8]: 19%
Compound: CNc1nc(Nc2ccccc2C)c2cccc(OC)c2n1

- IC50 [1]: 50 nM
- inhibition [2]: 73%
Compound: Cc1cc(F)ccc1Nc1nc(N(C)c2ccccc2)c2cccc(OCCCN3CCOCC3)c2n1
- Inhibition [10]: 0%

The next lines start with the molecule.

Compound: CN(c1ccccc1)c1nc(N(C)c2ccccc2)c2ccsc2n1
- IC50 [1]: 1300 nM
- Inhibition [3]: 14%

Compound: Cc1ccccc1Nc1nc(Nc2ccccc2)c2ccsc2n1
- inhibition [4]: 27%

Compound: Cc1cc(F)ccc1Nc1nc2c(C)cccc2c2c1CCN2c1ccccc1C
- IC50 [1]: 130 nM

Compound: Cc1ccccc1Nc1nc(Nc2ccccc2C)c2ccccc2n1
- IC50 [1]: 600 nM

Compound: CN(c1ccccc1)c1nc(N(C)c2ccccc2)c2ccccc2n1
- Inhibition [5]: 2%
- Inhibition [6]: 73%
- IC50 [1]: 67 nM
- ED50 [7]: 2.81 µmol/kg

Compound: COc1cccc2c(Nc3ccccc3C)nc(NCc3nccs3)nc12
- IC50 [1]: 3800 nM
- inhibition [8]: 33%

Compound: Cc1ccccc1Nc1nc(N)nc2c(C)cccc12
- IC50 [1]: 240 nM
- inhibition [8]: 48%

Compound: Cc1ccccc1Nc1nc(NCCc2ccccc2)nc2ccccc12
- IC50 [1]: 810 nM
- inhibition [8]: 31%

Compound: Cc1ccccc1Nc1nc(Nc2ccccc2)c2ccccc2n1
- IC50 [1]: 940 nM

Compound: Cc1ccccc1Nc1nc(N(C)c2ccccc2C)nc2ccccc12
- IC50 [1]: 2000 nM
- inhibition [8]: 27%

Compound: CCNc1nc(Nc2ccccc2C)c2ccccc2n1
- IC50 [1]: 1390 nM

Compound: CNc1nc2c(C)cccc2c2c1CCN2c1ccccc1C
- IC50 [1]: 180 nM

Compound: Cc1ccccc1Nc1nc(Nc2ccccc2C)c2ccsc2n1
- inhibition [4]: 27%

Compound: CCCC(=O)c1cnc2c(OC)cccc2c1Nc1ccccc1C
- ED50 [12]: 0.26 µmol/kg
- ED50 [13]: 1.6 µmol/kg

Compound: COc1cccc2c(Nc3ccccc3C)nc(N(C)C)nc12
- IC50 [1]: 16000 nM
- inhibition [8]: 37%

Compound: Cc1ccccc1Nc1nc(NCCO)nc2ccccc12
- IC50 [1]: 4600 nM
- inhibition [8]: 21%

Compound: Cc1ccccc1Nc1ncnc2ccccc12
- inhibition [16]: 28%
- Inhibition [17]: 9%

Compound: CN(c1ccccc1)c1nc(Nc2ccccc2)nc2ccccc12
- IC50 [1]: 65 nM
- ED50 [7]: 2.35 µmol/kg

Compound: CN(c1ccccc1)c1nc(N)nc2ccccc12
- IC50 [1]: 3300 nM
- inhibition [8]: 17%

Compound: COc1ccc(N(C)c2nc(Nc3ccccc3C)[n+](C)c3ccccc23)cc1
- IC50 [1]: 28 nM

Compound: COc1cccc2c(Nc3ccccc3C)nc(N)nc12
- Inhibition [5]: 0%
- inhibition in vivo at 1 µmol/kg [19]: 39%
- IC50 [1]: 80 nM
- ED50 [7]: 7.11 µmol/kg

Compound: CCN(c1ccccc1)c1nc(Nc2ccccc2C)nc2ccccc12
- IC50 [1]: 320 nM
- inhibition [8]: 59%

Compound: Cc1ccccc1Nc1nc(NCc2ccccc2)nc2ccccc12
- IC50 [1]: 510 nM

Compound: Cc1ccccc1Nc1nc(N2CCCC2)nc2ccccc12
- IC50 [1]: 2260 nM
- inhibition [8]: 17%

Compound: Cc1ccccc1Nc1nc(N)nc2ccccc12
- IC50 [1]: 1320 nM
- ED50 [7]: 48 µmol/kg

Compound: COc1cccc2c(Nc3ccccc3C)nc(N3CCCC3)nc12
- IC50 [1]: 30000 nM
- inhibition [8]: 31%

Compound: COc1cccc2c(Nc3ccccc3C)ncnc12
- IC50 [1]: 11600 nM
- inhibition [8]: 30%

Compound: CN(c1ccccc1)c1nc(N(C)c2ccccc2)c2sccc2n1
- IC50 [1]: 300 nM

Compound: CN/C(=N\CCSCc1nc[nH]c1C)NC#N [CIMETIDINE]
- ED50 [12]: 1.7 µmol/kg
- ED50 [13]: 8.5 µmol/kg
